# Measured values as given in ChEMBL document CHEMBL1153510, “Fascaplysin-inspired diindolyls as selective inhibitors of CDK4/cyclin D1” (Bioorg Med Chem, 2009).
# Biological target: Cyclin-dependent kinase 2 (Homo sapiens, UniProt P24941)
# Assay: Inhibition of human CDK2/ Cyclin A catalytic subunit expressed in Sf9 insect cells assessed as histone H1 phosphorylation-associated depletion in ATP level by luminescence assay
# Conditions: read-out: IC50
# Procedure, shortened: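 Human GST-cyclin A co-expressed with CDK2 in Sf-9 cells, captured on glutathione-agarose, eluted with reduced glutathione, then dialysed. Reaction volume 50 µL in kinase buffer (40 mM Tris pH 7.5, 20 mM MgCl2, 0.1 mg/ml BSA) with 3 µg histone H1 and 6 µM ATP. Also contains 10 mM β-glycerophosphate, 0.1 mM NaF, 0.1 mM orthovanadate and 1 mM DTT. Started with 200 ng enzyme, run 30 min at 30 °C. Remaining ATP read by Kinase-Glo luminescence; IC50 derived from ATP depletion. Compounds from 10 mM DMSO stocks, serially diluted in kinase buffer.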
row,Structure (SMILES),IC50 [µM]
1,Clc1ccc2c(ccn2CCc2c[nH]c3ccccc23)c1,430
2,Fc1ccc2[nH]cc(CCn3ccc4ccccc43)c2c1,200
3,O=C(C(=O)N1CCc2cc(F)ccc21)c1c[nH]c2ccc(F)cc12,816
4,Clc1ccc2c(ccn2CCc2c[nH]c3ccc(Cl)cc23)c1,862
5,Cc1ccc2c(ccn2CCc2c[nH]c3ccc(C)cc23)c1,960
6,O=C(C(=O)N1CCc2cc(Cl)ccc21)c1c[nH]c2ccc(Cl)cc12,915
7,Cc1ccc2c(c1)CCN2C(=O)C(=O)c1c[nH]c2ccccc12,910
8,O=C(C(=O)N1CCc2ccccc21)c1c[nH]c2ccc(F)cc12,1160
9,O=C(C(=O)N1CCc2cc(Cl)ccc21)c1c[nH]c2ccccc12,1030
10,c1ccc2c(c1)ccn2CCCCCCn1ccc2ccccc21,1210
11,Cc1ccc2[nH]cc(C(=O)C(=O)N3CCc4ccccc43)c2c1,951
12,O=C(C(=O)N1CCc2ccccc21)c1c[nH]c2ccc(Cl)cc12,985
13,c1ccc2c(c1)ccn2CCc1c[nH]c2ccccc12,> 500
14,Fc1ccc2c(ccn2CCc2c[nH]c3ccc(F)cc23)c1,895
15,Cc1ccc2c(ccn2CCc2c[nH]c3ccccc23)c1,500
16,O=C(C(=O)N1CCc2cc(F)ccc21)c1c[nH]c2ccccc12,790
17,Cc1ccc2[nH]cc(CCn3ccc4ccccc43)c2c1,400
18,Fc1ccc2c(ccn2CCc2c[nH]c3ccccc23)c1,> 500
19,c1ccc2c(c1)ccn2CCCCCn1ccc2ccccc21,950
20,Cc1ccc2c(c1)CCN2C(=O)C(=O)c1c[nH]c2ccc(C)cc12,710
21,Clc1ccc2[nH]cc(CCn3ccc4ccccc43)c2c1,> 500

# The remaining lines, values ahead:
row,IC50 [µM],Structure (SMILES)
1,940,c1ccc2c(c1)ccn2CCn1ccc2ccccc21
2,1230,c1ccc2c(c1)CCN2CCN1CCc2ccccc21
3,1030,c1ccc2c(c1)ccn2CCCCn1ccc2ccccc21
4,1070,c1ccc2c(c1)ccn2CCCn1ccc2ccccc21
5,760,O=C(C(=O)N1CCc2ccccc21)c1c[nH]c2ccccc12

# Same assay, conditions: sf9
row,IC50,Structure (SMILES)
1,ND(Insoluble),c1ccc2c(c1)CCN2CCCCCN1CCc2ccccc21
2,ND(Insoluble),c1ccc2c(c1)CCN2CCCN1CCc2ccccc21
3,ND(Insoluble),c1ccc2c(c1)CCN2CCCCN1CCc2ccccc21
4,ND(Insoluble),c1ccc2c(c1)CCN2CCCCCCN1CCc2ccccc21

# Biological target: Cyclin-dependent kinase 4/cyclin D1 (Homo sapiens, UniProt P11802+P24385)
# Sequence (P11802 whole entry, the tested form may be a part): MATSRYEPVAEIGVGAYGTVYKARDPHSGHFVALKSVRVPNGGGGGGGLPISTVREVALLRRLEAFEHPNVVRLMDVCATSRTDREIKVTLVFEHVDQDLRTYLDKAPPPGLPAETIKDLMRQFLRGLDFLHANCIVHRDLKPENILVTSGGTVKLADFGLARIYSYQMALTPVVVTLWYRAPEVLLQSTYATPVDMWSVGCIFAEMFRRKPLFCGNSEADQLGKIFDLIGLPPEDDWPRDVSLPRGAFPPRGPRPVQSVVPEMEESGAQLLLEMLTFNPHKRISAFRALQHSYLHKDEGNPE
# Sequence (P24385 whole entry, the tested form may be a part): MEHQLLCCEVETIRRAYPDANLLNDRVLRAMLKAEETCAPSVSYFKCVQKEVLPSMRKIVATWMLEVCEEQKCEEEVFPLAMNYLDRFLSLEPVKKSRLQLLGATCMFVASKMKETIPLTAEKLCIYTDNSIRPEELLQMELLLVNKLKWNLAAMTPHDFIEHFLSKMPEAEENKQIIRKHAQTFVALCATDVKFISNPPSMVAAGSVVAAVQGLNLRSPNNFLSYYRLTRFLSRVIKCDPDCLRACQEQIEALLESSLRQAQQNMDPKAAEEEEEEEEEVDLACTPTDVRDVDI
# Assay: (§1) Inhibition of human CDK4/ Cyclin D1 catalytic subunit expressed in Sf9 insect cells assessed as GST-RB152 fusion protein phosphorylation-associated depletion in ATP level by luminescence assay
# Conditions: sf9
# Procedure, shortened: (§2)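 Human GST-cyclin D1 co-expressed with CDK4 in Sf-9 cells, purified on glutathione-agarose, eluted and dialysed. Substrate GST-RB152, expressed in E. coli BL21(DE3)pLysS with 4 mM IPTG induction for 4 h at 37 °C. Reaction: 2 µg GST-RB152 and 6 µM ATP in 50 µL Tris pH 7.5/MgCl2/BSA buffer with phosphatase inhibitors and DTT. Started with 200 ng enzyme, 30 min at 30 °C. Read-out Kinase-Glo luminescence of ATP depletion, giving IC50.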
row,IC50,Structure (SMILES)
1,ND(Insoluble),c1ccc2c(c1)CCN2CCCCCN1CCc2ccccc21
2,ND(Insoluble),c1ccc2c(c1)CCN2CCCN1CCc2ccccc21
3,ND(Insoluble),c1ccc2c(c1)CCN2CCCCN1CCc2ccccc21
4,ND(Insoluble),c1ccc2c(c1)CCN2CCCCCCN1CCc2ccccc21

# Biological target: Cyclin-dependent kinase 4/cyclin D1 (Homo sapiens, UniProt P11802)
# Sequence (P11802 whole entry): as the sequence (P11802 whole entry, the tested form may be a part) above
# Sequence (P24385 whole entry, further chain): as the sequence (P24385 whole entry, the tested form may be a part) above
# Assay: as §1
# Conditions: not given
# Procedure, shortened: as §2
row,Structure (SMILES),IC50 [µM]
1,Clc1ccc2c(ccn2CCc2c[nH]c3ccccc23)c1,140
2,Fc1ccc2[nH]cc(CCn3ccc4ccccc43)c2c1,50
3,O=C(C(=O)N1CCc2cc(F)ccc21)c1c[nH]c2ccc(F)cc12,48
4,Clc1ccc2c(ccn2CCc2c[nH]c3ccc(Cl)cc23)c1,38
5,Cc1ccc2c(ccn2CCc2c[nH]c3ccc(C)cc23)c1,44
6,O=C(C(=O)N1CCc2cc(Cl)ccc21)c1c[nH]c2ccc(Cl)cc12,43.5
7,Cc1ccc2c(c1)CCN2C(=O)C(=O)c1c[nH]c2ccccc12,54
8,O=C(C(=O)N1CCc2ccccc21)c1c[nH]c2ccc(F)cc12,116
9,O=C(C(=O)N1CCc2cc(Cl)ccc21)c1c[nH]c2ccccc12,69.5
10,c1ccc2c(c1)ccn2CCCCCCn1ccc2ccccc21,106
11,Cc1ccc2[nH]cc(C(=O)C(=O)N3CCc4ccccc43)c2c1,41.5
12,O=C(C(=O)N1CCc2ccccc21)c1c[nH]c2ccc(Cl)cc12,96
13,c1ccc2c(c1)ccn2CCc1c[nH]c2ccccc12,> 500
14,Fc1ccc2c(ccn2CCc2c[nH]c3ccc(F)cc23)c1,73
15,Cc1ccc2c(ccn2CCc2c[nH]c3ccccc23)c1,130
16,O=C(C(=O)N1CCc2cc(F)ccc21)c1c[nH]c2ccccc12,136
17,Cc1ccc2[nH]cc(CCn3ccc4ccccc43)c2c1,150
18,Fc1ccc2c(ccn2CCc2c[nH]c3ccccc23)c1,95
19,c1ccc2c(c1)ccn2CCCCCn1ccc2ccccc21,52
20,Cc1ccc2c(c1)CCN2C(=O)C(=O)c1c[nH]c2ccc(C)cc12,38
21,Clc1ccc2[nH]cc(CCn3ccc4ccccc43)c2c1,> 500

# Now from value to molecule:
row,IC50 [µM],Structure (SMILES)
1,37,c1ccc2c(c1)ccn2CCn1ccc2ccccc21
2,66,c1ccc2c(c1)CCN2CCN1CCc2ccccc21
3,45,c1ccc2c(c1)ccn2CCCCn1ccc2ccccc21
4,38,c1ccc2c(c1)ccn2CCCn1ccc2ccccc21
5,122,O=C(C(=O)N1CCc2ccccc21)c1c[nH]c2ccccc12
